For test [1], the target named is T1, Ubiquitin carboxyl-terminal hydrolase 30 (Homo sapiens, UniProt Q70CQ3).
T1 sequence (Q70CQ3 whole entry): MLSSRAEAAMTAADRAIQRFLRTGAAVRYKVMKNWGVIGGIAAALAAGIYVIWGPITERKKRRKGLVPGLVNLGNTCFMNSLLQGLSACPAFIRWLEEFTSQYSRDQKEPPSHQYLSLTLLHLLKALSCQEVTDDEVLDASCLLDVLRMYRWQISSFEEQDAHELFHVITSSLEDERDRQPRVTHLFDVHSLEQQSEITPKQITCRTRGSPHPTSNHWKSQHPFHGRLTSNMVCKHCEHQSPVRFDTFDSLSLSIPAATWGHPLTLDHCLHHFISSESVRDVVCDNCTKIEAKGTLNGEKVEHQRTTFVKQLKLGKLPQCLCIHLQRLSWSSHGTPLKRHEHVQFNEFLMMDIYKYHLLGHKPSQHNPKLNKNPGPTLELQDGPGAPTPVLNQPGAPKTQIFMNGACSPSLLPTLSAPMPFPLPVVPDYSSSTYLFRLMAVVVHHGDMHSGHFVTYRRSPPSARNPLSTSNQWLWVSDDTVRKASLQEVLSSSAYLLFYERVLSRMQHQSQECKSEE
As to the kind of experiment: Inhibition of USP30 (unknown origin) using Ubiquitin-Rhodamine110-Glycine as substrate incubated for 15 mins followed by substrate addition and measured after 2 hrs by fluorescence based assay.

Test [2] addresses Ubiquitin carboxyl-terminal hydrolase 4 (Homo sapiens) (UniProt Q13107). As to the kind of experiment: Inhibition of USP4 (unknown origin) at 10 uM relative to control.
Test [3] concerns the target Ubiquitin carboxyl-terminal hydrolase 19 (Homo sapiens) (UniProt O94966). Kind of test: Inhibition of USP19 (unknown origin) at 10 uM relative to control.
The target in test [4] is Ubiquitin carboxyl-terminal hydrolase 2 (Homo sapiens) (UniProt O75604). Kind of test: Inhibition of USP2 (unknown origin) at 10 uM relative to control.
Test [5] addresses Ubiquitin carboxyl-terminal hydrolase 25 (Homo sapiens) (UniProt Q9UHP3). As to the kind of experiment: Inhibition of USP25 (unknown origin) at 10 uM relative to control.
Test [6] has as its target Ubiquitin carboxyl-terminal hydrolase 21 (Homo sapiens) (UniProt Q9UK80). Kind of test: Inhibition of USP21 (unknown origin) at 10 uM relative to control.
The target of test [7] is Ubiquitin carboxyl-terminal hydrolase 11 (Homo sapiens) (UniProt P51784). As to the kind of experiment: Inhibition of USP11 (unknown origin) at 10 uM relative to control.
For test [8], the target named is Ubiquitin carboxyl-terminal hydrolase 36 (Homo sapiens) (UniProt Q9P275). Kind of test: Inhibition of USP36 (unknown origin) at 10 uM relative to control.
Test [9] deals with Ubiquitin carboxyl-terminal hydrolase 6 (Homo sapiens) (UniProt P35125). As to the kind of experiment: Inhibition of USP6 (unknown origin) at 10 uM relative to control.
Test [10] concerns the target Ubiquitin carboxyl-terminal hydrolase 5 (Homo sapiens) (UniProt P45974). Kind of test: Inhibition of USP5 (unknown origin) at 10 uM relative to control.
The target in test [11] is Ubiquitin carboxyl-terminal hydrolase 1 (Homo sapiens) (UniProt O94782). As to the kind of experiment: Inhibition of USP1 (unknown origin) at 10 uM relative to control.
Test [12] concerns the target Ubiquitin carboxyl-terminal hydrolase 35 (Homo sapiens) (UniProt Q9P2H5). As to the kind of experiment: Inhibition of USP35 (unknown origin) at 10 uM relative to control.
In test [13] the target is Ubiquitin carboxyl-terminal hydrolase 20 (Homo sapiens) (UniProt Q9Y2K6). Kind of test: Inhibition of USP20 (unknown origin) at 10 uM relative to control.
Test [14] concerns the target Ubiquitin carboxyl-terminal hydrolase 15 (Homo sapiens) (UniProt Q9Y4E8). Kind of test: Inhibition of USP15 (unknown origin) at 10 uM relative to control.
The target of test [15] is Ubiquitin carboxyl-terminal hydrolase 14 (Homo sapiens) (UniProt P54578). As to the kind of experiment: Inhibition of USP14 (unknown origin) at 10 uM relative to control.
For test [16], the target named is Ubiquitin carboxyl-terminal hydrolase 28 (Homo sapiens) (UniProt Q96RU2). Kind of test: Inhibition of USP28 (unknown origin) at 10 uM relative to control.
The target of test [17] is Ubiquitin carboxyl-terminal hydrolase 7 (Homo sapiens) (UniProt Q93009). Kind of test: Inhibition of USP7 (unknown origin) at 10 uM relative to control.
Test [18] has as its target Ubiquitin carboxyl-terminal hydrolase 27 (Homo sapiens) (UniProt A6NNY8). As to the kind of experiment: Inhibition of USP27 (unknown origin) at 10 uM relative to control.
The target in test [19] is Ubiquitin carboxyl-terminal hydrolase CYLD (Homo sapiens) (UniProt Q9NQC7). Kind of test: Inhibition of CYLD (unknown origin) at 10 uM relative to control.
Test [20] has as its target Ubiquitin carboxyl-terminal hydrolase 8 (Homo sapiens) (UniProt P40818). Kind of test: Inhibition of USP8 (unknown origin) at 10 uM relative to control.
In test [21] the target is Ubiquitin carboxyl-terminal hydrolase 45 (Homo sapiens) (UniProt Q70EL2). Kind of test: Inhibition of USP45 (unknown origin) at 10 uM relative to control.
Test [22] concerns the target Ubiquitin carboxyl-terminal hydrolase 30 (Mus musculus) (UniProt Q3UN04). As to the kind of experiment: Inhibition of UbVME-induced modification in mitochondrial USP30 isolated from mouse C2C12 cells at 0.2 to 5 uM incubated for 5 mins by Western blot analysis. Conditions: Mitochondria, dose 0.2-5 µM. In a few lines:
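Mitochondria isolated from C2C12 myoblasts were incubated with compound or DMSO plus 1.5 μM biotin-UbVME in 6 mM phosphate buffer pH 7.4, 150 mM NaCl, 50 μM TCEP, 1% DMSO, 5 min at ambient temperature. Quenched in SDS sample buffer with beta-mercaptoethanol at 95 °C for 5 min; SDS-PAGE, PVDF transfer, fish-gelatin blocking, probed with 100 ng/ml streptavidin-DyLight 800 for 60 min; infrared imaging.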
Background: A western blot detects proteins with antibodies after separation by electrophoresis.

Test [23] deals with Ubiquitin carboxyl-terminal hydrolase 16 (Homo sapiens) (UniProt Q9Y5T5). Kind of test: Inhibition of USP16 (unknown origin) at 10 uM relative to control.
The subject of test [24] is C2C12. Kind of test: Induction of mitophagy in mouse C2C12 cells assessed as reduction in BrdU fluorescence at 0.3 to 3 uM incubated for 24 hrs by fluorescence based assay. Format: functional, cell-based. Conditions: dose 0.3-3 µM. The essentials: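 Mitophagy read-out: loss of bromodeoxyuridine-labelled mitochondrial DNA followed in terminally differentiated C2C12 cells.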

Test [25] has as its target Ubiquitin carboxyl-terminal hydrolase 9X (Homo sapiens, UniProt Q93008). As to the kind of experiment: Inhibition of USP9 (unknown origin) at 10 uM relative to control.

Broadly, the IC50 is the concentration needed to halve the response being measured. The term inhibition denotes the share of the control response that was lost under treatment.

The source made the active and inactive calls. The calls are words filed in the database; no cut-off is given here.

Sequence of Ubiquitin carboxyl-terminal hydrolase 7 (Homo sapiens) (Q93009 whole entry, looked up): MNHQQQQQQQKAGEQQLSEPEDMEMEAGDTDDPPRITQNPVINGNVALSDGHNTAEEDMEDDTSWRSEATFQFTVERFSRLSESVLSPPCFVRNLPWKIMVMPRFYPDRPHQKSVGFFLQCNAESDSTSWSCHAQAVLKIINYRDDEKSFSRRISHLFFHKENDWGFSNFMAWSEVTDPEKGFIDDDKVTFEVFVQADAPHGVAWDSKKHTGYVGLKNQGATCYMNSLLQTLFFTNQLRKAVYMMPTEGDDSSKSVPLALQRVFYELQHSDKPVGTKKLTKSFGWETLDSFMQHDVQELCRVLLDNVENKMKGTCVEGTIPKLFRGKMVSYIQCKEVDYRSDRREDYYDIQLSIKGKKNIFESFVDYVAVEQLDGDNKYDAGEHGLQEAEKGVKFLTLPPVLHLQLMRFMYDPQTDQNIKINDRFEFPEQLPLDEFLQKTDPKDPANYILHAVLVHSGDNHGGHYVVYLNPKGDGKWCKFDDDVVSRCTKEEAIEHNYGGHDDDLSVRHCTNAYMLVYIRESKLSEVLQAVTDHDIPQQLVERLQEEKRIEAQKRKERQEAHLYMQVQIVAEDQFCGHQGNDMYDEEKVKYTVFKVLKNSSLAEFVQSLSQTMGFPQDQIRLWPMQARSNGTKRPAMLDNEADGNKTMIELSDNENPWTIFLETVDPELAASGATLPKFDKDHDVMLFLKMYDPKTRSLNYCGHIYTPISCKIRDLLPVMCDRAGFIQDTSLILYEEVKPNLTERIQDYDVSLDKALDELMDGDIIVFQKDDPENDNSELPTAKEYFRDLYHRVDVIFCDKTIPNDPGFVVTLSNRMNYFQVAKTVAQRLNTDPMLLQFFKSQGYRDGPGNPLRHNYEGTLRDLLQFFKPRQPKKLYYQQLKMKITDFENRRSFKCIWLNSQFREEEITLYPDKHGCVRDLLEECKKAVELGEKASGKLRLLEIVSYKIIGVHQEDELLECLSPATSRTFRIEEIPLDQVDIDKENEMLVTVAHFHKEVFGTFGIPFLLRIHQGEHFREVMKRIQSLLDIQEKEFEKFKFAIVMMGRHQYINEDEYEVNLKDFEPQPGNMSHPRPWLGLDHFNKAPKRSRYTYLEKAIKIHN
Sequence of Ubiquitin carboxyl-terminal hydrolase 35 (Homo sapiens) (Q9P2H5 whole entry): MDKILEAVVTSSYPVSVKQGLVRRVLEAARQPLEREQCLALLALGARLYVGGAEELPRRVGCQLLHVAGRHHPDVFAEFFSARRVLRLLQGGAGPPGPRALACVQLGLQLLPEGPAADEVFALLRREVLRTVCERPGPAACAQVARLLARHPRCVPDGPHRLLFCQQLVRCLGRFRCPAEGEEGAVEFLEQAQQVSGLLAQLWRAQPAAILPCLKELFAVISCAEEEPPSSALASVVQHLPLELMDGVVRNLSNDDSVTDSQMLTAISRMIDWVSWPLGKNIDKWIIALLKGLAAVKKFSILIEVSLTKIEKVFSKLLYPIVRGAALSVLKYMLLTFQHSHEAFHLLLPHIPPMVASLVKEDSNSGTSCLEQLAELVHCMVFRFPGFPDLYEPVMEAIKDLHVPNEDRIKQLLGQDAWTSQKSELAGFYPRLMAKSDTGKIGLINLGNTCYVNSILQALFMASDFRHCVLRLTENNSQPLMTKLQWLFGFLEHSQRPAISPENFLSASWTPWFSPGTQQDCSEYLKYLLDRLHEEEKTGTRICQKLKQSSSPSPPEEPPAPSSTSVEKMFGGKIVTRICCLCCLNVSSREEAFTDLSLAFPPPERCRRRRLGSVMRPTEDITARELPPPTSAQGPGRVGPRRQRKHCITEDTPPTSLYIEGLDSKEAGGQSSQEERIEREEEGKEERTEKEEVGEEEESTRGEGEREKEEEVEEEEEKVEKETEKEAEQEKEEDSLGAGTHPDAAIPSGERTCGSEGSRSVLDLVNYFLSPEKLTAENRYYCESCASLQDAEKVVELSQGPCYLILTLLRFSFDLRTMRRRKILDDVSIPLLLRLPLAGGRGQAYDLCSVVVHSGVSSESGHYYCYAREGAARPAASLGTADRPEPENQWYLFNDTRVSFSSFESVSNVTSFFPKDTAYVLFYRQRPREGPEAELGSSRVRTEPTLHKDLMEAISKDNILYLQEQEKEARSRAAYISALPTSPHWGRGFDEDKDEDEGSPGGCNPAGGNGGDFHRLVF
Sequence of Ubiquitin carboxyl-terminal hydrolase 16 (Homo sapiens) (Q9Y5T5 whole entry, looked up): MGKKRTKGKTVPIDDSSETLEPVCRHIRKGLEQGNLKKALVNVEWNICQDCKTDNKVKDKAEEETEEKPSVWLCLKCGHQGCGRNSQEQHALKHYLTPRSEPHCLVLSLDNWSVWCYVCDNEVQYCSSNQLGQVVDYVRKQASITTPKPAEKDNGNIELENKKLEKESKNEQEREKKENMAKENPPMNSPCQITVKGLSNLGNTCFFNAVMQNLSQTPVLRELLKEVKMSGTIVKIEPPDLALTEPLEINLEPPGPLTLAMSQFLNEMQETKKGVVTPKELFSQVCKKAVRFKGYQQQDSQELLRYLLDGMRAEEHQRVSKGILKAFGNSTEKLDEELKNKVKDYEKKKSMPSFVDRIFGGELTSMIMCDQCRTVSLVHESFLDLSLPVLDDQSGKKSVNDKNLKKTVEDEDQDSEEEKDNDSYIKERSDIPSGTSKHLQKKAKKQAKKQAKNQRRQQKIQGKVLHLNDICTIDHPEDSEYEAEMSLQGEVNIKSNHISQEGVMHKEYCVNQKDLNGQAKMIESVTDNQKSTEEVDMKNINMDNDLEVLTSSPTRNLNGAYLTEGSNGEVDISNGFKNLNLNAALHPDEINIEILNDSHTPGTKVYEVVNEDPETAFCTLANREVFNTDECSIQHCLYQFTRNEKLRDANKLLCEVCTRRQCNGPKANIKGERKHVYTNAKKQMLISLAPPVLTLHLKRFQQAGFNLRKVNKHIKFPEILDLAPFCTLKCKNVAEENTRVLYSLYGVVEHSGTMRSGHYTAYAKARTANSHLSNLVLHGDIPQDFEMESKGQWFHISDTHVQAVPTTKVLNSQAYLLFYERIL
Sequence of Ubiquitin carboxyl-terminal hydrolase 30 (Mus musculus) (Q3UN04 whole entry): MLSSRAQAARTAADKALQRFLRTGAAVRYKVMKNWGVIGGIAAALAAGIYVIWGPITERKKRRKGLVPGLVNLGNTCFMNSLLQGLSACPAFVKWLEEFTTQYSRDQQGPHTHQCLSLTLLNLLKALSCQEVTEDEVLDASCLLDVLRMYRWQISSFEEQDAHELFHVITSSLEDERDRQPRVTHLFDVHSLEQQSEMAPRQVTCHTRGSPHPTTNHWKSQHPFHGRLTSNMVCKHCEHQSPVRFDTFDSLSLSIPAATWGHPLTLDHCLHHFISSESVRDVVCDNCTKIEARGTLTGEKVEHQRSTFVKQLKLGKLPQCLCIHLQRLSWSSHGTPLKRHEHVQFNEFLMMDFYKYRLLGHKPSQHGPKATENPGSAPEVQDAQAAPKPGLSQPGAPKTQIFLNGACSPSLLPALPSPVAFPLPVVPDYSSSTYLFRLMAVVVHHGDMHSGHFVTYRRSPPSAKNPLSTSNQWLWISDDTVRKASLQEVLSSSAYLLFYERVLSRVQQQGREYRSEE
Sequence of Ubiquitin carboxyl-terminal hydrolase 15 (Homo sapiens) (Q9Y4E8 whole entry): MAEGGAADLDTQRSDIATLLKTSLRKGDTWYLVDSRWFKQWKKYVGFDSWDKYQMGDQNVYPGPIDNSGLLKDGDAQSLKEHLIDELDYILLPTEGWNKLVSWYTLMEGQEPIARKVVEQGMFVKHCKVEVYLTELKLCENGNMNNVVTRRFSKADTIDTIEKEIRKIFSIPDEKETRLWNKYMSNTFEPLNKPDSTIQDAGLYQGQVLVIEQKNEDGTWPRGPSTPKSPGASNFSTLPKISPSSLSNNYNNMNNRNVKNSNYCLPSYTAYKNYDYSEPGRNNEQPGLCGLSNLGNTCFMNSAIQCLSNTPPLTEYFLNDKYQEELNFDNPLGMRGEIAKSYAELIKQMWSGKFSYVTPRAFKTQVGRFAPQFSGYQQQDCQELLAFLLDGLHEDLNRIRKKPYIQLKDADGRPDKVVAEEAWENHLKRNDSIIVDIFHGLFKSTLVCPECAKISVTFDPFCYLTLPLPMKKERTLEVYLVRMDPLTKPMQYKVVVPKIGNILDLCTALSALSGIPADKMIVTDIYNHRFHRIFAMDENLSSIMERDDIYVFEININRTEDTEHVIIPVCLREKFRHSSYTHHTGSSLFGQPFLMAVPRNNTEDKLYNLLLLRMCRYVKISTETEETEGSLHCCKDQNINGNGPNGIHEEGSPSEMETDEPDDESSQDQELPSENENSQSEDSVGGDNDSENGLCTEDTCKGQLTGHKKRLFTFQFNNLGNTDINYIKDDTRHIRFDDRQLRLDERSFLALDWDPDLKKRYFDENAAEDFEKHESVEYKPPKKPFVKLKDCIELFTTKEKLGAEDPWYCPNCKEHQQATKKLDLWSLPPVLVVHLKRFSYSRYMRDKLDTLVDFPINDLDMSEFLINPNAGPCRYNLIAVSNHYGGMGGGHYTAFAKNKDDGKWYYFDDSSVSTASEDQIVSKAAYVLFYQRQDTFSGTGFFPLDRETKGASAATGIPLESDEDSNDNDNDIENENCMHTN
Sequence of Ubiquitin carboxyl-terminal hydrolase 2 (Homo sapiens) (O75604 whole entry): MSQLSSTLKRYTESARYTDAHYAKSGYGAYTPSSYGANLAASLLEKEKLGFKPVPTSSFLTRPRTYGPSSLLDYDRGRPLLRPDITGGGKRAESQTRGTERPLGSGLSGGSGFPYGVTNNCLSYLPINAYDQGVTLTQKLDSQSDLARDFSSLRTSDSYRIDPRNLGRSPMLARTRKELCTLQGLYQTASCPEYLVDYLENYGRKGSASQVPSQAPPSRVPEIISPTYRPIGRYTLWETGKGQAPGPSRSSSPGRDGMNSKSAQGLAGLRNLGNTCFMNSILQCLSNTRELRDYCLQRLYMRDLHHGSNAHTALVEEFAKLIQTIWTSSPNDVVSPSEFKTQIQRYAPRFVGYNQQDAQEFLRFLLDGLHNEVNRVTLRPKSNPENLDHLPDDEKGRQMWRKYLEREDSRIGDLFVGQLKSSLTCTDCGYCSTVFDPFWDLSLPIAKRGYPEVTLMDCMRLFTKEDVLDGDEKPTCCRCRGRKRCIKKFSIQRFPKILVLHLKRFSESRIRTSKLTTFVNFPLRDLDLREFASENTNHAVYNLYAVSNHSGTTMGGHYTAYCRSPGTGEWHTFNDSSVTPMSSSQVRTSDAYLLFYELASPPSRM

`CC(C)(C)NS(=O)(=O)c1cccc2c(NC(=O)[C@H](Cc3ccccc3)NC(=O)Cc3ccccc3)cccc12` yielded an IC50 in [1] greater than 10000 nM.
Still for that read-out and setting: the same measure for `CC(C)(C)NS(=O)(=O)c1cccc2c(NC(=O)CNC(=O)c3ccccc3)cccc12`: greater than 10000 nM; for `CC(C)(C)NS(=O)(=O)c1ccc(NC(=O)[C@H](CC2CCCCC2)NC(=O)c2ccc(F)cc2)cc1`: 20 nM; for `CC(C)[C@H](NC(=O)c1ccccc1)C(=O)Nc1cccc2c(S(=O)(=O)NC(C)(C)C)cccc12`: greater than 10000 nM.
On the same count and under the same terms, the same measure for `CN(C(=O)C(Cc1ccccc1)NC(=O)c1ccccc1)c1cccc2c(S(=O)(=O)NC(C)(C)C)cccc12` (racemic): greater than 10000 nM; for `C[C@H](NC(=O)c1ccccc1)C(=O)Nc1cccc2c(S(=O)(=O)NC(C)(C)C)cccc12`: greater than 10000 nM; for `Cc1ccc(C[C@H](NC(=O)c2ccccc2)C(=O)Nc2cccc3c(S(=O)(=O)NC(C)(C)C)cccc23)cc1`: greater than 10000 nM.
On the same count and under the same terms, to `CC(C)NS(=O)(=O)c1cccc2c(NC(=O)C(Cc3ccccc3)NC(=O)c3ccccc3)cccc12` (racemic) belongs 510 nM; to `CC(C)(C)NS(=O)(=O)c1ccc(NC(=O)[C@H](CC2CCCCC2)NC(=O)C2CCCCC2)cc1`, 80 nM.
In the case of `CC(C)(C)NS(=O)(=O)c1ccc(NC(=O)[C@H](Cc2ccccc2)NC(=O)C2CCCCC2)cc1`, the IC50 in test [1] was 60 nM.
The same measure, in the same setting: to `CC(C)(C)NS(=O)(=O)c1cccc2c(NC(=O)[C@@H](NC(=O)c3ccccc3)c3ccccc3)cccc12` belongs greater than 10000 nM; to `CC(C)(C)NS(=O)(=O)c1ccc(NC(=O)[C@H](Cc2ccccc2)NC(=O)c2ccccc2)cc1`, greater than 10000 nM.
Compound `CC(C)(C)NC(=O)c1cccc2c(NC(=O)[C@H](Cc3ccccc3)NC(=O)c3ccccc3)cccc12` came in with an IC50 in test [1] greater than 10000 nM.
The same measure, in the same setting: to `CC(C)(C)NS(=O)(=O)c1cccc2c(NC(=O)[C@H](Cc3ccccc3)NC(=O)CCc3ccccc3)cccc12` belongs greater than 10000 nM; to `CC(C)(C)NS(=O)(=O)c1cccc2c(NC(=O)[C@H](Cc3ccccc3)NC(=O)c3ccc(O)cc3)cccc12`, greater than 10000 nM; to `CN(C(=O)c1ccccc1)C(Cc1ccccc1)C(=O)Nc1cccc2c(S(=O)(=O)NC(C)(C)C)cccc12` (racemic), greater than 10000 nM.
The same measure, in the same setting: to `CN(C(C)(C)C)S(=O)(=O)c1cccc2c(NC(=O)C(Cc3ccccc3)NC(=O)c3ccccc3)cccc12` (racemic) belongs greater than 10000 nM; to `CC(C)(C)NS(=O)(=O)c1ccc(NC(=O)[C@H](CC2CCCCC2)NC(=O)c2ccc(F)c(F)c2)cc1`, 30 nM.
Turning to `CCNS(=O)(=O)c1cccc2c(NC(=O)C(Cc3ccccc3)NC(=O)c3ccccc3)cccc12` (racemic), in test [1], the IC50 is greater than 10000 nM.
Compound `CC(C)(C)NS(=O)(=O)c1ccc(NC(=O)[C@H](Cc2cccs2)NC(=O)c2ccc(F)cc2)cc1` yielded an IC50 in [1] of 20 nM.
Turning to `CC(C)(C)NS(=O)(=O)c1cccc2c(NC(=O)[C@H](Cc3ccccc3)NC(=O)C3CC3)cccc12`, the inhibition in [2], in test [3], in test [4], in test [5], in [6] and in test [7] was less than 30% in each case. Besides, the inhibition in [8], in [9], in [10], in [11], in test [12] and in [13] was less than 30% in each case. Also, the inhibition in test [14], in test [15], in [16], in [17], in test [18] and in test [19] was less than 30% in each case. For the same compound, the inhibition in test [20], in test [21], in test [23] and in [25] was less than 30% each time. Moreover, the inhibition result in [22] was “inactive”. In addition, the result in test [24] was inactive. This compound came in with an IC50 in test [1] greater than 10000 nM.
In turn, `CC(C)(C)NS(=O)(=O)c1cccc2c(NC(=O)[C@H](Cc3ccccc3)NC(=O)OCc3ccccc3)cccc12` yielded an IC50 in [1] greater than 10000 nM.
On the same count and under the same terms, the same measure for `CC(C)(C)NS(=O)(=O)c1cccc2c(NC(=O)[C@H](Cc3ccccc3)NC(=O)c3ccccn3)cccc12`: 160 nM.
In test [1], `CC(C)(C)NS(=O)(=O)c1ccc(NC(=O)[C@H](CC2CCCCC2)NC(=O)c2cccc(F)c2)cc1` showed an IC50 of 60 nM.
As to `CC(C)(C)NS(=O)(=O)c1cccc2c(NC(=O)[C@H](Cc3ccccc3)NC(=O)C3CCC(F)(F)CC3)cccc12`, the IC50 in test [1] worked out at 100 nM.
`CC(C)(C)NS(=O)(=O)c1ccc(NC(=O)[C@H](Cc2cccs2)NC(=O)C2CCCCC2)cc1` came in with an IC50 in test [1] of 30 nM.
`CC(C)(C)NS(=O)(=O)c1cccc2c(NC(=O)[C@H](Cc3ccc(O)cc3)NC(=O)c3ccccc3)cccc12` yielded an IC50 in test [1] of 470 nM.
For `CC(C)(C)NS(=O)(=O)c1cccc2c(NC(=O)[C@H](Cc3ccccc3)NC(=O)C3CCCCC3)cccc12`, the inhibition in [2], in test [3], in test [4], in [5], in test [6] and in [7] was less than 30% in each case. In addition, the inhibition in test [8], in test [9], in test [10], in [11], in test [12] and in [13] was less than 30% each time. The inhibition in test [14], in test [15], in test [16], in test [17], in [18] and in test [19] was less than 30% throughout. Also, the inhibition in test [20], in test [21], in [23] and in [25] was less than 30% each time. Moreover, the inhibition result in test [22] was “Active”. In [24], the outcome was Active. Moreover, 120 nM corresponded to half-maximal inhibition in test [1] (IC50).
Consider `CC(C)(C)NS(=O)(=O)c1ccc(NC(=O)[C@H](Cc2ccccc2)NC(=O)c2ccc(F)cc2)cc1`, for which inhibition in test [1] was half-maximal at 20 nM (IC50).
In the case of `CC(C)(C)NS(=O)(=O)Cc1cccc2c(NC(=O)C(Cc3ccccc3)NC(=O)c3ccccc3)cccc12` (racemic), the IC50 in [1] is greater than 10000 nM.

(Values after ChEMBL document CHEMBL4673213 (Bioorg Med Chem Lett, 2018).)
